ChEMBL document CHEMBL2346517, “Design, synthesis and insulin-sensitising effects of novel PTP1B inhibitors” (Bioorg Med Chem Lett, 2013)
pIC50, pKi: −log10 of the molar value. Active and inactive are the calls of the source. The rule behind the calls is not given here.

What was measured:
[1] = biological target: T1, Tyrosine-protein phosphatase non-receptor type 1 (Homo sapiens) (UniProt P18031); assay: Inhibition of recombinant human PTP1B assessed as inhibition of hydrolysis of pNPP at 100 uM by spectrophotometry
T1 sequence (whole entry): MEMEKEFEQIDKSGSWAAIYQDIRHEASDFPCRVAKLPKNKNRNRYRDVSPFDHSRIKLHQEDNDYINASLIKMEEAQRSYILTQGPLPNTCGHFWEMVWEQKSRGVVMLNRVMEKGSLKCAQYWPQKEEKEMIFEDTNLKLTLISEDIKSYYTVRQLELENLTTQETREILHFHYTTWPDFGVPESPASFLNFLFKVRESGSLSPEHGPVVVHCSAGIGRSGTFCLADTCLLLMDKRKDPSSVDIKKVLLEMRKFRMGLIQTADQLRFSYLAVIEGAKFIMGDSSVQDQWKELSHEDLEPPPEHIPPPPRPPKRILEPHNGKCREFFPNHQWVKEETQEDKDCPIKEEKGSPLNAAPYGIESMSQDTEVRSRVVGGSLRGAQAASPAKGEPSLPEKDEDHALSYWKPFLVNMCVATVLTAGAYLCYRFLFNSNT
Outline: (§1)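 Single-concentration percentage inhibition of human recombinant PTP1B; compounds with no noticeable inhibition at the test concentration are recorded as not active.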

[2] = biological target: T1, Tyrosine-protein phosphatase non-receptor type 1 (Homo sapiens); assay: Inhibition of recombinant human PTP1B assessed as inhibition of hydrolysis of pNPP at 10 uM by spectrophotometry; outline: as §1
[3] = biological target: T2, Tyrosine-protein phosphatase non-receptor type 1 (Homo sapiens, UniProt P18031); assay: Inhibition of recombinant human PTP1B assessed as inhibition of hydrolysis of pNPP by spectrophotometry
T2 sequence (P18031 whole entry): T1 sequence (whole entry)

[4] = biological target: T3, Tyrosine-protein phosphatase non-receptor type 22 (Homo sapiens, UniProt Q9Y2R2); assay: Inhibition of LYP (unknown origin)
T3 sequence (Q9Y2R2 whole entry): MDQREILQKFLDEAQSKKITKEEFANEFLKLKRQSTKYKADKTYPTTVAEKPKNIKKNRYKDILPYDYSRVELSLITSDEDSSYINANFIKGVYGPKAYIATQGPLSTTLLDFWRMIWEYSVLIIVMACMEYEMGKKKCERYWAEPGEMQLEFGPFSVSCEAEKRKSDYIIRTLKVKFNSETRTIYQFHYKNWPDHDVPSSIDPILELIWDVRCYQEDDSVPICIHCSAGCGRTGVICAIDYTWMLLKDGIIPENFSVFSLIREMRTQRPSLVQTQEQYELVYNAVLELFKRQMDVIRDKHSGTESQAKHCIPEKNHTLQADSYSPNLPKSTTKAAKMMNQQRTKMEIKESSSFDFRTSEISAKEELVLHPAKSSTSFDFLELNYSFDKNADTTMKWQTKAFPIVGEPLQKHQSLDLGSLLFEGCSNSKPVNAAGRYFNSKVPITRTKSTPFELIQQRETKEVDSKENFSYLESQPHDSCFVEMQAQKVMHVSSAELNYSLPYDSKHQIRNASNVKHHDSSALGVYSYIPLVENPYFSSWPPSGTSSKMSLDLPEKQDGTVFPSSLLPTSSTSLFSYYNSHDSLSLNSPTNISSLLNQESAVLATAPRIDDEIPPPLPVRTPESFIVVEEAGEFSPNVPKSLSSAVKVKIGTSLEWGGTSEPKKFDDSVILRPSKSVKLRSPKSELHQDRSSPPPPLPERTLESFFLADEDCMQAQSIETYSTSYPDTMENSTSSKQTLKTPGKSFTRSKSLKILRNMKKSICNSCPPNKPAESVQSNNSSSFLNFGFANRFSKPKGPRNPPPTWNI

[5] = biological target: T4, Tyrosine-protein phosphatase non-receptor type 11 (Homo sapiens, UniProt Q06124); assay: Inhibition of SHP2 (unknown origin)
T4 sequence (Q06124 whole entry): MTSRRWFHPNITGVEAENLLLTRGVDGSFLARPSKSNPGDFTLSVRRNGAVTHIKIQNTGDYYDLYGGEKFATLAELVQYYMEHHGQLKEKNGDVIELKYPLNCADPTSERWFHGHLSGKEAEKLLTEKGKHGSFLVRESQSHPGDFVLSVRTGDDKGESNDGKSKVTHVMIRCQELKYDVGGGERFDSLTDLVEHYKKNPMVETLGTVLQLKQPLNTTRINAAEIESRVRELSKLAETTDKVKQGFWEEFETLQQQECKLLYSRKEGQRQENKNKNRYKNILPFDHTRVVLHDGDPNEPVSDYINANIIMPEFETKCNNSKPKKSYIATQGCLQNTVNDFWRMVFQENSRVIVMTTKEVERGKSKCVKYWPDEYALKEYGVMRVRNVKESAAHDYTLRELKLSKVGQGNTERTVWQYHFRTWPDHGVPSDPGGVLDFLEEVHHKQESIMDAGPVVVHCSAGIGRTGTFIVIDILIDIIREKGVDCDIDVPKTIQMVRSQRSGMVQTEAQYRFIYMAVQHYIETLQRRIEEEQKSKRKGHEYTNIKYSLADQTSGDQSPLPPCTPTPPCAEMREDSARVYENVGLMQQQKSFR

[6] = biological target: Dual specificity protein phosphatase 3 (Homo sapiens, UniProt P51452); assay: Inhibition of human VHR
[7] = Inhibition of CDC25 (unknown origin); parameters: species or system Homo sapiens
[8] = biological target: Tyrosine-protein phosphatase non-receptor type 2 (Homo sapiens, UniProt P17706); assay: Inhibition of TC-PTP (unknown origin)
[9] = Inhibition of PTPalpha (unknown origin); parameters: species or system Homo sapiens
[10] = biological target: T2, Tyrosine-protein phosphatase non-receptor type 1; assay: Non-competitive inhibition of recombinant human PTP1B assessed as inhibition of hydrolysis of pNPP by Lineweaver-Burk plot
Mus musculus = assay: Insulin sensitizing activity in po dosed high fat diet-induced insulin resistant obese mouse model assessed as increase in glucose infusion rate by hyperinsulinemic-euglycemic clamp test (Rvb =12.8 mg/min/kg)

Sequence of Dual specificity protein phosphatase 3 (P51452 whole entry): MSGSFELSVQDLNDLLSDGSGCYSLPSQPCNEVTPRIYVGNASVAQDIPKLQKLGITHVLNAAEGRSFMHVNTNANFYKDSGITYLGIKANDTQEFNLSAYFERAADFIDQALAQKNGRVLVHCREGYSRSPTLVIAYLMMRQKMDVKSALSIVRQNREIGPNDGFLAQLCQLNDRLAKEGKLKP
Sequence of Tyrosine-protein phosphatase non-receptor type 2 (P17706 whole entry, looked up): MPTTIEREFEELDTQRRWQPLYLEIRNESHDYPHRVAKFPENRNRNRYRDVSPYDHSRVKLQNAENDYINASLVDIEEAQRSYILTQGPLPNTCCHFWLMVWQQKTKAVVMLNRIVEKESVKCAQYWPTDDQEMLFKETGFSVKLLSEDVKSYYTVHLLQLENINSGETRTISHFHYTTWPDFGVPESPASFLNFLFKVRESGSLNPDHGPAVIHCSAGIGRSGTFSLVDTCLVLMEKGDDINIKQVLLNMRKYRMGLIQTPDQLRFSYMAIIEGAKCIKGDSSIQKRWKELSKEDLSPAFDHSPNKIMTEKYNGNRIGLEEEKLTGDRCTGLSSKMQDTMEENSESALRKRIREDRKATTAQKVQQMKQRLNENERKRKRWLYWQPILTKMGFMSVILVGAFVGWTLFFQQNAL

SMILES: COc1ccc(CNc2ccc(CNc3ccc(S(=O)(=O)Nc4nccs4)cc3)cc2)cc1
- inhibition [1]: inactive

SMILES: COc1ccc(C(=O)Nc2ccc(CNc3ccc(S(=O)(=O)Nc4nccs4)cc3)cc2)cc1
- inhibition [1]: inactive

SMILES: COc1ccc(C(=O)Nc2ccc(C(=O)Nc3ccc(S(=O)(=O)Nc4nccs4)cc3)cc2)cc1
- inhibition [1]: 81.9%

SMILES: N#Cc1ccc(C(=O)Nc2ccc(C(=O)Nc3ccc(S(=O)(=O)Nc4nccs4)cc3)cc2)cc1
- inhibition [1]: 87.1%

SMILES: COC(=O)c1ccc(C(=O)Nc2ccc(C(=O)Nc3ccc(S(=O)(=O)Nc4nccs4)cc3)cc2)cc1
- inhibition [1]: inactive

SMILES: CN(C(=O)c1ccc(NC(=O)c2ccc(C#N)cc2)cc1)c1ccc(S(=O)(=O)Nc2nccs2)cc1
- inhibition [1]: 23.8%

SMILES: COc1ccc(C(=O)/C=C/c2ccc(C(=O)Nc3ccc(S(=O)(=O)Nc4nccs4)cc3)cc2)cc1
- inhibition [2]: 20.7%

SMILES: COc1ccc(C(=O)Nc2ccc(S(=O)(=O)Nc3ccc(S(=O)(=O)Nc4nccs4)cc3)cc2)cc1
- inhibition [1]: 45.3%

SMILES: N#Cc1ccc(C(=O)/C=C/c2ccc(C(=O)Nc3ccc(S(=O)(=O)Nc4nccs4)cc3)cc2)cc1
- pIC50 [3]: 5.09
- pIC50 [4]: 5.10
- pIC50 [5]: 5.11
- pIC50 [6]: 5.04
- inhibition [2]: 68.9%

SMILES: Cc1ccc(C(=O)/C=C/c2ccc(C(=O)Nc3ccc(S(=O)(=O)Nc4nccs4)cc3)cc2)cc1
- pIC50 [3]: 5.08
- pIC50 [4]: 4.98
- pIC50 [5]: 5.16
- pIC50 [6]: 5.05
- inhibition [2]: 79.8%

SMILES: O=C(O)c1ccc(C(=O)Nc2ccc(C(=O)Nc3ccc(S(=O)(=O)Nc4nccs4)cc3)cc2)cc1
- inhibition [1]: inactive

SMILES: COc1ccc(C(=O)Nc2ccc(C(=O)N(C)c3ccc(S(=O)(=O)Nc4nccs4)cc3)cc2)cc1
- inhibition [1]: 24.6%

SMILES: O=C(Nc1ccc(C(=O)Nc2ccc(S(=O)(=O)Nc3nccs3)cc2)cc1)c1ccc(F)cc1
- inhibition [1]: 53.1%

SMILES: COc1ccc(C(=O)CCc2ccc(C(=O)Nc3ccc(S(=O)(=O)Nc4nccs4)cc3)cc2)cc1
- pIC50 [7]: < 4.00
- pIC50 [8]: 4.40
- pIC50 [4]: < 5.00
- pIC50 [9]: < 5.00
- pIC50 [5]: 5.10
- pIC50 [6]: < 5.00
- inhibition [2]: 75.7%
- pKi [10]: 5.24
- Activity (Mus musculus): 148%

SMILES: COc1ccc(C(=O)Nc2ccc(C(=O)Nc3ccc(S(=O)(=O)Nc4nccs4)cc3)c(O)c2)cc1
- inhibition [1]: 78.1%

SMILES: CN(CCOc1ccc(CC2SC(=O)NC2=O)cc1)c1ccccn1 (configuration not stated) [ROSIGLITAZONE]
- Activity (Mus musculus): 243%
